Laboratory results published in ChEMBL document CHEMBL1153991, “Anthranilamide-based N,N-dialkylbenzamidines as potent and orally bioavailable factor Xa inhibitors: P4 SAR” (Bioorg Med Chem Lett, 2009).

Experiments:
[1] = test system: Plasma; test: Anticoagulant activity in human plasma assessed as concentration required to double the thrombin generation time; format: functional
[2] = Oral bioavailability in rat; format: ADME, organism-based; conditions: in vivo
[3] = Volume of distribution in rat; format: ADME, organism-based; conditions: in vivo
[4] = target: Vitamin K-dependent protein C (Homo sapiens) (UniProt P04070); test: Inhibition of activated protein C
[5] = Inhibition of trypsin
[6] = target: Coagulation factor X (Homo sapiens, UniProt P00742); test: Inhibition of Factor 10a
Chain of Coagulation factor X (P00742 41-179 limits assumed): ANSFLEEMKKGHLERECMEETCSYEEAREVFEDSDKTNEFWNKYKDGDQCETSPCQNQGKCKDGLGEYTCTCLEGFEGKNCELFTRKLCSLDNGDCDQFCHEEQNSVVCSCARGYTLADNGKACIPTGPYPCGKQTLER
Chain of Coagulation factor X (P00742 235-488 limits assumed): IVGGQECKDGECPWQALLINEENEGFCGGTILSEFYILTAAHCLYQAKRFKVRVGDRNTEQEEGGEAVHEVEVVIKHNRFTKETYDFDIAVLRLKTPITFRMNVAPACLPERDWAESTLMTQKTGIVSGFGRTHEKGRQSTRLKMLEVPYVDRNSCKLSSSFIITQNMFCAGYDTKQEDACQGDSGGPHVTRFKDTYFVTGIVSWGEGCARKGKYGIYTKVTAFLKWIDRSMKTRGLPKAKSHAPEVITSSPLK

[7] = target: Plasminogen (Homo sapiens, UniProt P00747); test: Inhibition of plasmin
Chain of Plasminogen (P00747 97-580 limits assumed): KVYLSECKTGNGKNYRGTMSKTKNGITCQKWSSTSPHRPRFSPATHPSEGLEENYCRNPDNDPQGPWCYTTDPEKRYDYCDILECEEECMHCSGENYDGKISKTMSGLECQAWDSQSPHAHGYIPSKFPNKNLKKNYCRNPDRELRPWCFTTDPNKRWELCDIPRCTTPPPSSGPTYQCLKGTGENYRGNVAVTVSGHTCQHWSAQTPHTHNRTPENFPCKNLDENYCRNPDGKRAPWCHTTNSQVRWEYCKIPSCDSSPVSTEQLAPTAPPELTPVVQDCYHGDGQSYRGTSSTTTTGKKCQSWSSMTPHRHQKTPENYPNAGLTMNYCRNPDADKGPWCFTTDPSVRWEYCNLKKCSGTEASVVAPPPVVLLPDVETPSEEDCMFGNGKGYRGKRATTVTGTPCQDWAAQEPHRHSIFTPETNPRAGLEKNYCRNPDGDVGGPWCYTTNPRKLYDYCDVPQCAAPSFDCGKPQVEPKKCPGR
Chain of Plasminogen (P00747 581-810 limits assumed): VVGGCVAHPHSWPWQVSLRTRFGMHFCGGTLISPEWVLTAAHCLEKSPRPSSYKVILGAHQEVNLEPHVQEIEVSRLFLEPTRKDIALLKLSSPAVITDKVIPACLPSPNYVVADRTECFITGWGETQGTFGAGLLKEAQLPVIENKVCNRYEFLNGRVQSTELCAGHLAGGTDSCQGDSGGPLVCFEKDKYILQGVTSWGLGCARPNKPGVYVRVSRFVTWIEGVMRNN

[8] = target: Prothrombin (Homo sapiens, UniProt P00734); test: Inhibition of thrombin
[9] = Inhibition of kallikrein
[10] = target: Tissue-type plasminogen activator (Homo sapiens, UniProt P00750); test: Inhibition of tissue plasminogen activator
Chain of Tissue-type plasminogen activator (P00750 whole entry): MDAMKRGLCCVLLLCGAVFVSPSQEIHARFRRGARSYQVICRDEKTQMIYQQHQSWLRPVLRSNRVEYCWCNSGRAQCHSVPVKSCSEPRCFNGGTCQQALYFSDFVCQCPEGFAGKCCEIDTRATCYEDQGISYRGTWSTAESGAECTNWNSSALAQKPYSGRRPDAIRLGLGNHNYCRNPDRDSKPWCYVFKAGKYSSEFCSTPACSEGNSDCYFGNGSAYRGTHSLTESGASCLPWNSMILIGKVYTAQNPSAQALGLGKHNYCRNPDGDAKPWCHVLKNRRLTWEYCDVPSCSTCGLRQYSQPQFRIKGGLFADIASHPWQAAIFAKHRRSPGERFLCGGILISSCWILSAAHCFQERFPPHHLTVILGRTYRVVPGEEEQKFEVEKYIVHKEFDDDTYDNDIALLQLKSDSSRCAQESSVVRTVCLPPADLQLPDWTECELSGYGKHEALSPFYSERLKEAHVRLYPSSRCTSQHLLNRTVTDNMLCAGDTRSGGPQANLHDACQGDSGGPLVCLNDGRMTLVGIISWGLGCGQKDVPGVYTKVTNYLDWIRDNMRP

[11] = Oral bioavailability in Beagle dog at 0.5 mg/kg; format: ADME, organism-based, Canis lupus familiaris; conditions: in vivo
Method in brief: (§1)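 Beagle dogs dosed 0.1 mg/kg IV and 0.5 mg/kg PO. Derived PK parameters: F (%), t1/2 (h), CL (mL/min/kg), Vd (L/kg).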

[12] = Oral bioavailability in Sprague-Dawley rat at 6 mg/kg; format: ADME, organism-based; conditions: in vivo
Method in brief: (§2)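 Sprague–Dawley rats dosed 0.4 mg/kg IV and 6 mg/kg PO. Derived PK parameters: F (%), t1/2 (h), CL (mL/min/kg), Vd (L/kg).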

[13] = Clearance in Beagle dog at 0.1 mg/kg, iv and 0.5 mg/kg, po; format: ADME, organism-based, Canis lupus familiaris; conditions: in vivo; method in brief: as §1
[14] = Clearance in Sprague-Dawley rat at 0.4 mg/kg, iv and 6 mg/kg, po; format: ADME, organism-based; conditions: in vivo; method in brief: as §2
[15] = Volume of distribution in Sprague-Dawley rat at 0.4 mg/kg, iv and 6 mg/kg, po; format: ADME, organism-based; conditions: in vivo; method in brief: as §2
[16] = Half life in Sprague-Dawley rat at 0.4 mg/kg, iv and 6 mg/kg, po; format: ADME, organism-based; conditions: in vivo; method in brief: as §2
[17] = Half life in Beagle dog at 0.1 mg/kg, iv and 0.5 mg/kg, po; conditions: in vivo
[18] = Protein binding in human plasma; format: ADME, cell-free; conditions: read-out: PB (converted)
Method in brief: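 Plasma protein binding measured by ultrafiltration. Working solution added 1/100 to EDTA human plasma to a final 10 µM, incubated 37 °C for 30 min. Triplicate aliquots were centrifuged through filter devices for 25 min at 32 °C. Filtrate was mixed with acetonitrile containing internal standard and quantified by LC/MS/MS against standards prepared in ultrafiltered plasma.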

[19] = Volume of distribution in Beagle dog at 0.1 mg/kg, iv and 0.5 mg/kg, po; format: ADME, organism-based, Canis lupus familiaris; conditions: in vivo; method in brief: as §1

Q: With `N=C1NCCN1Cc1ccc(C(=O)Nc2ccc(Cl)cc2C(=O)Nc2ccc(Cl)cn2)cc1` as the compound, how does the Activity [1] read?
A: 0.58 µM

Q: What about the bioavailability [2] of the same compound?
A: < 1%

Q: Which Activity [1] does the source give for `NS(=O)(=O)c1ccccc1-c1ccc(C(=O)Nc2ccccc2C(=O)Nc2ccc(Cl)cn2)cc1` here?
A: >5 µM

Q: And the bioavailability [2]?
A: 35%

Q: Which Activity [1] does the source give for `N=C1OCCN1Cc1ccc(C(=O)Nc2ccc(Cl)cc2C(=O)Nc2ccc(Cl)cn2)cc1` here?
A: 0.56 µM

Q: What about the Vd [3] of the same compound?
A: 13.6 L/kg

Q: Which results are given for `N=C(N)c1ccc(C(=O)Nc2ccccc2C(=O)Nc2ccc(Cl)cn2)cc1`?
A: IC50 [4]: > 10 µM; IC50 [5]: > 10 µM; bioavailability [2]: < 5%; IC50 [6]: 0.004 µM; IC50 [7]: > 10 µM; IC50 [8]: > 10 µM; IC50 [9]: 4.9 µM; IC50 [10]: > 10 µM

Q: With `CONC(=N)c1ccc(C(=O)Nc2ccccc2C(=O)Nc2ccc(Cl)cn2)cc1` as the compound, how does the IC50 [6] read?
A: 0.29 µM

Q: Which IC50 [6] does the source give for `N=C(NN)c1ccc(C(=O)Nc2ccccc2C(=O)Nc2ccc(Cl)cn2)cc1` here?
A: 0.025 µM

Q: For `CN(C)NC(=N)c1ccc(C(=O)Nc2ccccc2C(=O)Nc2ccc(Cl)cn2)cc1`, which IC50 [6] is on record?
A: 0.03 µM

Q: With `N=C(c1ccc(C(=O)Nc2ccccc2C(=O)Nc2ccc(Cl)cn2)cc1)N1CCS(=O)(=O)CC1` as the compound, how does the IC50 [6] read?
A: 0.256 µM

Q: With `N=C(c1ccc(C(=O)Nc2ccccc2C(=O)Nc2ccc(Cl)cn2)cc1)N1CCOCC1` as the compound, how does the IC50 [6] read?
A: 0.007 µM

Q: For `N=C(c1ccc(C(=O)Nc2ccccc2C(=O)Nc2ccc(Cl)cn2)cc1)N1CCSCC1`, which IC50 [6] is on record?
A: 0.012 µM

Q: Which IC50 [6] does the source give for `CN1CCN(C(=N)c2ccc(C(=O)Nc3ccccc3C(=O)Nc3ccc(Cl)cn3)cc2)CC1` here?
A: 0.714 µM

Q: Which bioavailability [11] does the source give for `CN1CCN=C1c1ccc(C(=O)Nc2ccccc2C(=O)Nc2ccc(Cl)cn2)cc1` here?
A: 50%

Q: What about the Activity [1] of the same compound?
A: 1.1 µM

Q: And the bioavailability [12]?
A: 22%

Q: What about the clearance [13] of the same compound?
A: 2.98 L/h/kg

Q: And the clearance [14]?
A: 0.426 L/h/kg

Q: What about the Vd [15] of the same compound?
A: 3.7 L/kg

Q: And the IC50 [6]?
A: 0.02 µM

Q: What about the half-life [16] of the same compound?
A: > 6 h

Q: And the half-life [17]?
A: 2.2 h

Q: What about the fraction unbound [18] of the same compound?
A: 0.18

Q: What about the Vd [19] of the same compound?
A: 9.2 L/kg

Q: For `CCN1CCN=C1c1ccc(C(=O)Nc2ccccc2C(=O)Nc2ccc(Cl)cn2)cc1`, which IC50 [6] is on record?
A: 0.064 µM

Q: Which IC50 [6] does the source give for `O=C(Nc1ccccc1C(=O)Nc1ccc(Cl)cn1)c1ccc(C2=NCCCN2)cc1` here?
A: 0.226 µM

Q: Which results are given for `CN(C)C(=N)c1ccc(C(=O)Nc2ccccc2C(=O)Nc2ccc(Cl)cn2)cc1`?
A: bioavailability [11]: 69%; Activity [1]: 0.54 µM; clearance [13]: 2.74 L/h/kg; clearance [14]: 1.01 L/h/kg; Vd [15]: 6.3 L/kg; half-life [16]: 4.3 h; half-life [17]: 3.5 h; fraction unbound [18]: 0.27; Vd [19]: 13.7 L/kg

Q: For `CN1CCCN=C1c1ccc(C(=O)Nc2ccccc2C(=O)Nc2ccc(Cl)cn2)cc1`, which IC50 [6] is on record?
A: 0.078 µM

Q: Which IC50 [6] does the source give for `CCN(C)C(=N)c1ccc(C(=O)Nc2ccccc2C(=O)Nc2ccc(Cl)cn2)cc1` here?
A: 0.006 µM

Q: With `N=C(c1ccc(C(=O)Nc2ccccc2C(=O)Nc2ccc(Cl)cn2)cc1)N1CCCC1` as the compound, how does the IC50 [6] read?
A: 0.008 µM

Q: With `CCN(CC)C(=N)c1ccc(C(=O)Nc2ccccc2C(=O)Nc2ccc(Cl)cn2)cc1` as the compound, how does the IC50 [6] read?
A: 0.01 µM

Q: For `CCNC(=N)c1ccc(C(=O)Nc2ccccc2C(=O)Nc2ccc(Cl)cn2)cc1`, which IC50 [6] is on record?
A: 0.093 µM

Q: For `N=C(c1ccc(C(=O)Nc2ccccc2C(=O)Nc2ccc(Cl)cn2)cc1)N1CCC1`, which IC50 [6] is on record?
A: 0.008 µM

Q: With `N=C(c1ccc(C(=O)Nc2ccccc2C(=O)Nc2ccc(Cl)cn2)cc1)N1CCNCC1` as the compound, how does the IC50 [6] read?
A: 0.038 µM

Q: For `N=C(c1ccc(C(=O)Nc2ccccc2C(=O)Nc2ccc(Cl)cn2)cc1)N1CCCCC1`, which Activity [1] is on record?
A: 0.36 µM

Q: What about the bioavailability [12] of the same compound?
A: 18%

Q: And the clearance [14]?
A: 1.93 L/h/kg

Q: And the Vd [15]?
A: 16.7 L/kg

Q: And the IC50 [6]?
A: 0.003 µM

Q: And the half-life [16]?
A: 6 h

Q: What about the fraction unbound [18] of the same compound?
A: 0.11

Q: With `N=C(NO)c1ccc(C(=O)Nc2ccccc2C(=O)Nc2ccc(Cl)cn2)cc1` as the compound, how does the IC50 [6] read?
A: 0.035 µM

Q: For `O=C(Nc1ccccc1C(=O)Nc1ccc(Cl)cn1)c1ccc(C2=NCCN2)cc1`, which IC50 [6] is on record?
A: 0.316 µM

Q: For `CCCN(C)C(=N)c1ccc(C(=O)Nc2ccccc2C(=O)Nc2ccc(Cl)cn2)cc1`, which IC50 [6] is on record?
A: 0.009 µM

Q: Which IC50 [6] does the source give for `CNC(=N)c1ccc(C(=O)Nc2ccccc2C(=O)Nc2ccc(Cl)cn2)cc1` here?
A: 0.023 µM
